The target in series [1] is T1, Glucose-dependent insulinotropic receptor (Homo sapiens) (UniProt Q8TDV5).
T1 sequence (whole entry): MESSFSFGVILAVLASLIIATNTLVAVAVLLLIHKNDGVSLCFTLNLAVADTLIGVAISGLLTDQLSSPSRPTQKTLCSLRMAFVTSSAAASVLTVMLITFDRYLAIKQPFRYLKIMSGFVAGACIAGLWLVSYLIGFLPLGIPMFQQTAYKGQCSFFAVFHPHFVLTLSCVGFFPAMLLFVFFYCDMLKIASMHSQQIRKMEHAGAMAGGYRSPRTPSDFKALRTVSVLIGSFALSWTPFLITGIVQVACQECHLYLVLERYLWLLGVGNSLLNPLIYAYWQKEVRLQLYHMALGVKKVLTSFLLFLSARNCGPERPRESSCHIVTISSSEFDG
As to the kind of experiment: Agonist activity at CREB-LBD and Gal4-DBD fused recombinant human GPR119 expressed in HEK293 cells at 1 uM by firefly luciferase assay relative to AR231453. It is filed as functional, cell-based. The settings on record: filed as agonist. Put shortly: (§1)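 HEK293 cells transiently transfected with human GPR119, a Gal4-DBD/CREB-LBD fusion and a Gal4 UAS-driven luciferase reporter, then treated with compound (DMSO vehicle). Firefly luciferase luminescence read. Activation fold = compound/vehicle, expressed as percent of the AR231453 activation fold. EC50 obtained by curve fitting.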

Series [2] concerns the target T2, Glucose-dependent insulinotropic receptor (Homo sapiens, UniProt Q8TDV5).
T2 sequence (Q8TDV5 whole entry): T1 sequence (whole entry)
As to the kind of experiment: Agonist activity at CREB-LBD and Gal4-DBD fused recombinant human GPR119 expressed in HEK293 cells by firefly luciferase assay. It is filed as functional, cell-based. Put shortly: as §1

For another series, the target named is DPP8/9 (Homo sapiens, UniProt Q6V1X1+Q86TI2). Nature of the series: Inhibition of recombinant human DPP8/9 expressed in Rosetta cells at 10 uM using Gly-Pro-p-nitroanilide as substrate incubated for 1 hr relative to control. The conditions noted are these: probe Gly-Pro-p-nitroanilide.
Series [3] in a line: Metabolic stability in ICR/CD-1 mouse hepatocytes assessed as parent compound remaining incubated for 30 mins by LC-MS/MS analysis. The settings on record: read-out: Stabilty. It is filed as ADME, cell-based, Hepatocyte. The essentials: (§2)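 Hepatocytes from male ICR/CD-1 mice, male Sprague-Dawley rats, or mixed human donors. Parent compound measured after 30 min incubation and normalised to the time-zero concentration.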

The nature of series [4]: Metabolic stability in Sprague-Dawley rat hepatocytes assessed as parent compound remaining incubated for 30 mins by LC-MS/MS analysis. The conditions noted are these: read-out: Stabilty. It is filed as ADME, cell-based, Hepatocyte. The essentials:
as §2

The nature of series [5]: Metabolic stability in human hepatocytes assessed as parent compound remaining incubated for 30 mins by LC-MS/MS analysis. In kind it is ADME, cell-based, Hepatocyte. The settings on record: read-out: Stabilty. Put shortly:
as §2

In a further series the test system is Vero. Nature of the series: Cytotoxicity against African green monkey Vero cells incubated for 48 hrs by MTT assay. The conditions noted are these: Chlorocebus sabaeus. On the technique in general: Formazan colour is commonly taken as a measure of viable cells.
The test system of another series is Mus musculus. As to the kind of experiment: Antidiabetic activity in ICR mouse assessed as reduction in blood glucose AUC at 10 mg/kg, po administered as single dose followed by glucose challenge measured upto 120 mins by OGTT relative to control. It is filed as functional. Further details: scale not given: the % may be the effect or the level left. The settings on record: time min <=120. Put shortly: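 ICR mice were fasted overnight and dosed by oral gavage, with distilled water as vehicle, before an oral glucose load of 2 g/kg. Tail-tip blood was sampled at 0, 30, 60 and 120 min and glucose measured by the glucose oxidase method. AUC was compared with the vehicle group. n = 10 per group, mean ± SEM.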

Series [6] can be described thus: Elimination half life in ICR mouse plasma at 20 mg/kg, po measured up to 24 hrs. In kind it is ADME, organism-based. The conditions noted are these: read-out: beta t1/2 (converted). The essentials: (§3)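 Male ICR mice (26–27 g), three per route. Oral dose given as a 2 mg/mL suspension in 0.5% carboxymethyl cellulose; intravenous dose as 0.4 mg/mL in 30% SBECD with 1 mol/L HCl. Blood taken at 5, 15, 30 min and 1, 2, 4, 7, 24 h; plasma stored at -80 °C. Non-compartmental analysis; F = (AUCpo×dose iv)/(AUCiv×dose po).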

The nature of series [7]: Elimination half life in ICR mouse plasma at 2 mg/kg, iv measured up to 24 hrs. It is filed as ADME, organism-based. The settings on record: read-out: beta t1/2 (converted). The essentials: as §3
The nature of series [8]: Elimination half-life in Sprague-Dawley rat plasma at 30 mg/kg, po measured up to 24 hrs. It is filed as ADME, organism-based. The conditions noted are these: read-out: beta t1/2 (converted). The essentials:
(§4)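 Male SD rats (180–200 g), three per route, dosed as free base content. Oral formulation in 0.5% carboxymethyl cellulose; intravenous formulation in normal saline. Sampling at 5, 15, 30 min and 1, 1.5, 2, 4, 6, 8, 12, 24 h; plasma kept at -80 °C. Non-compartmental parameters; F = (AUCpo×dose iv)/(AUCiv×dose po).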

Series [9] is described as follows: Tmax in ICR mouse plasma at 20 mg/kg, po measured up to 24 hrs. It is filed as ADME, organism-based. Put shortly:
as §3

A short description of series [10]: Tmax in Sprague-Dawley rat plasma at 30 mg/kg, po measured up to 24 hrs. In kind it is ADME, organism-based. The essentials: as §4
Series [11] is described as follows: Cmax in ICR mouse plasma at 20 mg/kg, po measured up to 24 hrs. In kind it is ADME, organism-based. Also noted: route oral, dose 20 mg/kg, time <=24. The essentials:
as §3

A short description of series [12]: Cmax in ICR mouse plasma at 2 mg/kg, iv measured up to 24 hrs. In kind it is ADME, organism-based. Also noted: route intravenous, dose 2 mg/kg, time <=24. Put shortly: as §3
A short description of series [13]: Cmax in Sprague-Dawley rat plasma at 30 mg/kg, po measured up to 24 hrs. It is filed as ADME, organism-based. Also noted: route oral, dose 30 mg/kg, time <=24. The essentials: as §4
A short description of series [14]: AUC(0 to t) in ICR mouse plasma at 20 mg/kg, po measured up to 24 hrs. It is filed as ADME, organism-based. Further details: route oral, dose 20 mg/kg, time <=24. Put shortly: as §3
The nature of series [15]: AUC(0 to t) in ICR mouse plasma at 2 mg/kg, iv measured up to 24 hrs. In kind it is ADME, organism-based. Also noted: route intravenous, dose 2 mg/kg, time <=24. The essentials: as §3
A short description of series [16]: AUC(0 to t) in Sprague-Dawley rat plasma at 30 mg/kg, po measured up to 24 hrs. It is filed as ADME, organism-based. Also noted: route oral, dose 30 mg/kg, time <=24. Put shortly: as §4
Series [17] is described as follows: AUC(0 to infinity) in ICR mouse plasma at 20 mg/kg, po measured up to 24 hrs. Also noted: route oral, dose 20 mg/kg, time <=24. In kind it is ADME, organism-based. Put shortly: as §3
Series [18] is described as follows: AUC(0 to infinity) in ICR mouse plasma at 2 mg/kg, iv measured up to 24 hrs. It is filed as ADME, organism-based. Also noted: route intravenous, dose 2 mg/kg, time <=24. Put shortly:
as §3

Series [19] in a line: AUC(0 to infinity) in Sprague-Dawley rat plasma at 30 mg/kg, po measured up to 24 hrs. It is filed as ADME, organism-based. Further details: route oral, dose 30 mg/kg, time <=24. The essentials:
as §4

Series [20] is described as follows: Mean residence time (0 to infinity) in ICR mouse at 20 mg/kg, po measured up to 24 hrs. In kind it is ADME, organism-based. The settings on record: in vivo. Put shortly:
as §3

Series [21] is described as follows: Mean residence time (0 to infinity) in ICR mouse at 2 mg/kg, iv measured up to 24 hrs. In kind it is ADME, organism-based. The conditions noted are these: in vivo. The essentials: as §3
A short description of series [22]: Mean residence time (0 to infinity) in Sprague-Dawley rat at 30 mg/kg, po measured up to 24 hrs. It is filed as ADME, organism-based. The settings on record: in vivo. Put shortly: as §4
Series [23] can be described thus: Oral bioavailability in ICR mouse at 20 mg/kg. It is filed as ADME, organism-based. The settings on record: in vivo. Put shortly: as §3
Series [24] is described as follows: Oral bioavailability in Sprague-Dawley rat at 30 mg/kg. It is filed as ADME, organism-based. The settings on record: in vivo. Put shortly:
as §4

≈ marks a conversion by molar mass, not a printed value.

Broadly, the EC50 is the concentration giving half of the maximal effect. Regarding `CC#CCn1c(N2CCC[C@@H](N)C2)nc2c1c(=O)n(CCCN1CCN(c3ncc(OC)cn3)CC1)c(=O)n2C`, the Activity in series [1] is 79%. For the same compound, the EC50 in series [2] was 2260 nM.
As usually defined, the inhibition is the share of the control response that was lost under treatment. Consider `CC#CCn1c(N2CCC[C@@H](N)C2)nc2c1c(=O)n(CCCN1CCC(c3cc(-c4ccccc4)on3)CC1)c(=O)n2C`, for which the inhibition at 1 h, 10 µM on DPP8/9 amounted to 3.3%. In series [1], the Activity was determined as 49%.
With `CC(C)c1noc(C2CCN(c3ncnc(Nc4ccc(S(C)(=O)=O)cc4F)c3[N+](=O)[O-])CC2)n1`, the Activity in series [1] turned out to be 100%. Moreover, in series [2], the EC50 was determined as 640 nM.
In general, IC50 refers to the midpoint of a concentration-inhibition curve. `CC#CCn1c(N2CCC[C@@H](N)C2)nc2c1c(=O)n(CCCN1CCC(n3cc(-c4ccccc4)nn3)CC1)c(=O)n2C`: the inhibition at 1 h, 10 µM at DPP8/9 turned out to be 0%. In [1], the Activity was determined as 47%. Moreover, the remaining at 0.5 h in series [3] came to 21%; in series [4], 19.7%; in series [5], 68.1%. Further, the IC50 in the series on Vero came out at 25.9 µg/mL (≈ 44.3 µM).
For the compound `CC#CCn1c(N2CCC[C@@H](N)C2)nc2c1c(=O)n(CCCN1CCN(c3nc(-c4ccccc4)cs3)CC1)c(=O)n2C`, on DPP8/9, the inhibition at 1 h, 10 µM was 0%. In addition, the Activity in series [1] worked out at 56%. In addition, the EC50 in [2] was determined as 650 nM. The remaining at 0.5 h in series [3] was determined as 68.3%; in [4], 39.6%; in series [5], 91.5%. The compound further gave an IC50 in the series on Vero of 4.3 µg/mL (≈ 7.15 µM).
`N[C@@H](CC(=O)N1CCn2c(nnc2C(F)(F)F)C1)Cc1cc(F)c(F)cc1F` [SITAGLIPTIN]: the Activity with Mus musculus amounted to 27.3%.
Take `CC#CCn1c(N2CCC[C@@H](N)C2)nc2c1c(=O)n(CCCN1CCN(c3cc(C)nn3-c3ccccc3)CC1)c(=O)n2C`: the inhibition at 1 h, 10 µM at DPP8/9 was 15.4%. For the same compound, the Activity in series [1] worked out at 42%.
In general, Tmax refers to the time at which the peak concentration occurs. By Cmax is commonly meant the highest concentration seen after dosing. The AUC(0-t) is exposure summed from dosing to a finite time, without extrapolation to infinity. In general, AUC(0-inf) refers to the area under the concentration-time curve extrapolated to infinity. The term MRT inf denotes a mean duration of stay, worked out from the concentration-time curve. One may read the bioavailability as dose-corrected exposure relative to a reference, in per cent. In the case of `CC#CCn1c(N2CCC[C@@H](N)C2)nc2c1c(=O)n(CCCN1CCN(c3nc(-c4ccccc4)no3)CC1)c(=O)n2C`, at DPP8/9, the inhibition at 1 h, 10 µM stood at 0%. Besides, the EC50 in series [2] turned out to be 1400 nM. For the same compound, the remaining at 0.5 h in series [3] is 32%; in series [4] it was 23.8%; in series [5] it was 101%. Inhibition in the series on Vero was half-maximal at 46.6 µg/mL (≈ 79.4 µM) (IC50). Moreover, the half-life is 63.6 min in series [6], 98.4 min in series [7] and 66.6 min in series [8]. Moreover, the time of peak concentration (Tmax) amounted to 25.2 min in series [9] and 1.17 h in series [10]. The Cmax stood at 213 ng/mL in series [11], 850 ng/mL in [12] and 192 ng/mL in series [13]. Also, the exposure AUC(0-t) at 24 h came out at 308 ng·h/mL in [14], 257 ng·h/mL in [15] and 468 ng·h/mL in series [16]. For the same compound, the results for the AUC(0-inf) in series [17], in series [18] and in series [19] were 318 ng·h/mL, 261 ng·h/mL and 502 ng·h/mL, respectively. The results for the mean residence time (MRT inf) in [20], in [21] and in [22] were 1.22 h, 45.6 min and 2.11 h, respectively. Further, the bioavailability in series [23] is 12.2%; in series [24], 31.8%.
In the case of `CC#CCn1c(N2CCC[C@@H](N)C2)nc2c1c(=O)n(CCCN1CCC(c3nc(-c4ccccc4)no3)CC1)c(=O)n2C`, the Activity in [1] was 55%.
Turning to `COc1c(Nc2ccc(S(C)(=O)=O)nc2C)ncnc1OC1CCN(C(=O)OC(C)C)CC1` [ADP-597], the Activity in the series on Mus musculus was 19.9%.
For `CC#CCn1c(N2CCC[C@@H](N)C2)nc2c1c(=O)n(CCCN1CCC(c3nnnn3-c3ccccc3)CC1)c(=O)n2C`, the inhibition at 1 h, 10 µM on DPP8/9 worked out at 4.6%. For the same compound, the Activity in series [1] turned out to be 53%.
